# According to PubChem BioAssay AID588629 (Broad Institute, 2011):
# Results filed as inconclusive are left out. Active and inactive are the calls of the source.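 How the source made its calls: active means every test run called active, with signal falling and half-effect dose at or below the top valid dose; inconclusive means test runs give conflicting calls; inactive means all test runs inactive.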
# Biological target: cAMP-dependent protein kinase catalytic subunit alpha (Homo sapiens) (UniProt P17612)
# Experiment: inhibition of human PKA kinase activity – biochemical, Caliper mobility shift, dry powder samples, set 2, dose response (AID 588629)
# Conditions: Recombinant PKA, peptide phosphorylation
# Summary of the method: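 System: recombinant His-tagged human PKA catalytic fragment, purified enzyme; also added: 3 µM Peptide 21, 12 µM ATP; timing: kinase reaction with compound, 1 h at room temperature; technique: Microfluidic electrophoresis, EDTA-stopped endpoint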
row,IC50 [µM],SMILES
1,2.9,COc1cc(/C=C2\SC(=NCc3ccccc3)NC2=O)ccc1O
2,4.88,O=C(Nc1ccccc1-c1nc2cc(Cl)c(Cl)cc2[nH]c1=O)c1cccs1
3,6.73,O=C(Nc1ccccc1-c1nc2ccccc2[nH]c1=O)c1cc2ccccc2s1
4,3.66,COc1cc(/C=C2\SC(=Nc3ccccc3Cl)NC2=O)ccc1O

# Same assay, conditions: Recombinant PKA, peptide phosphorylation, at 10 µM (top of the series)
row,% substrate conversion (lower = inhibition),SMILES
1,inactive,COc1cc(/C=C2\SC(=Nc3ccc(F)cc3)NC2=O)ccc1O
2,inactive,COc1cc(/C=C2/SC(=Nc3ccc(O)cc3)NC2=O)ccc1O
3,inactive,COc1ccccc1N=C1NC(=O)/C(=C/c2ccccc2F)S1
4,inactive,COc1cc(/C=C2\SC(=NC(C)(C)C)NC2=O)ccc1O
5,inactive,COc1ccccc1N=C1NC(=O)/C(=C/c2ccc(C#N)cc2)S1
6,inactive,COc1ccccc1N=C1NC(=O)/C(=C/c2cccc(Cl)c2)S1
7,inactive,COc1ccccc1N=C1NC(=O)/C(=C/c2ccc(O)cc2)S1
8,inactive,COc1ccccc1Nc1nc(O)c(/C=c2/ccc3c(c2)C=CN=3)s1
9,inactive,COc1ccc(N=C2NC(=O)/C(=C/c3ccc(O)c(OC)c3)S2)cc1
10,inactive,COc1ccccc1N=C1NC(=O)/C(=C/c2ccc(Cl)cc2)S1
11,inactive,O=C(Nc1ccccc1-c1nc2ccccc2[nH]c1=O)c1cccnc1
12,inactive,COc1ccccc1N=C1NC(=O)/C(=C/c2ccccc2Cl)S1
13,inactive,O=C(Nc1ccccc1-c1nc2ccccc2[nH]c1=O)c1ccc(F)cc1
14,inactive,COc1ccccc1Nc1nc(O)c(/C=C2/C=c3ccccc3=N2)s1
15,inactive,COc1ccccc1N=C1NC(=O)/C(=C/c2cc(Cl)cc(Cl)c2O)S1
16,inactive,COc1ccccc1N=C1NC(=O)/C(=C/c2ccc(F)c(F)c2)S1
17,inactive,COc1cc(/C=C2\SC(=Nc3ccc(Cl)cc3)NC2=O)ccc1O
18,inactive,O=C(Nc1ccc(F)cc1-c1nc2ccccc2[nH]c1=O)c1cccs1
19,inactive,COc1ccccc1N=C1NC(=O)/C(=C/C(C)C)S1
20,inactive,COc1cc(/C=C2\SC(=Nc3ccncc3)NC2=O)ccc1O
21,inactive,O=C(Nc1ccc(OC(F)(F)F)cc1-c1nc2ccccc2[nH]c1=O)c1cccs1
22,inactive,COc1cc(/C=C2\SC(=Nc3ccccc3F)NC2=O)ccc1O
23,inactive,COc1ccccc1N=C1NC(=O)/C(=C/c2ccccn2)S1

row,% substrate conversion (lower = inhibition),SMILES
1,inactive,COc1ccc(-n2ncc3cnc(Nc4ccc(N5CCN(C)CC5)c(OC)c4)nc32)cc1
2,inactive,O=c1[nH]c2ccccc2nc1-c1ccccc1NCc1cccs1
3,inactive,COc1ccccc1N=C1NC(=O)/C(=C/c2cccn2C)S1
4,inactive,COc1ccccc1N=C1NC(=O)/C(=C/c2ccccc2)S1
5,inactive,COc1cc(/C=C2\SC(=Nc3ccccc3OC)NC2=O)ccc1O
6,inactive,COc1ccccc1N=C1NC(=O)/C(=C/C2CCCCC2)S1
7,inactive,COc1ccccc1N=C1NC(=O)/C(=C/c2ccncc2)S1
8,inactive,COc1cccc(/C=C2\SC(=Nc3ccccc3OC)NC2=O)c1
9,inactive,COc1cc(/C=C2\SC(=Nc3cccnc3)NC2=O)ccc1O
10,inactive,COc1ccccc1N=C1NC(=O)/C(=C/c2ccc(F)cc2)S1
11,inactive,COc1ccccc1N=C1NC(=O)/C(=C/c2cccc(F)c2)S1
12,inactive,O=C(Nc1ccc(Cl)cc1-c1nc2ccccc2[nH]c1=O)c1cccs1
13,inactive,COc1ccccc1N=C1NC(=O)/C(=C/c2ccc3c(c2)OCO3)S1
14,inactive,COc1ccccc1N=C1NC(=O)CS1
15,inactive,O=C(Nc1cc(Cl)ccc1-c1nc2ccccc2[nH]c1=O)c1cccs1
16,inactive,COc1cc(/C=C2\SC(N)=NC2=O)ccc1O
17,inactive,COc1ccccc1N=C1NC(=O)/C(=C/c2ccc(OC(F)(F)F)cc2)S1
18,inactive,COc1ccccc1/C=C1\SC(=Nc2ccccc2OC)NC1=O
19,inactive,O=C1NC(=NCc2ccccc2)S/C1=C/c1ccc(O)cc1
20,inactive,O=C(Nc1ccccc1-c1nc2ccccc2[nH]c1=O)c1cccc(F)c1
21,inactive,Nc1ccccc1-c1nc2ccccc2[nH]c1=O
22,inactive,COc1ccc(/C=C2\SC(=Nc3ccccc3OC)NC2=O)c(O)c1
23,inactive,O=C(Nc1ccccc1-c1nc2ccccc2[nH]c1=O)c1ccccn1

row,% substrate conversion (lower = inhibition),SMILES
1,inactive,COc1cc(/C=C2\SC(=Nc3cccc(F)c3)NC2=O)ccc1O
2,inactive,COc1ccccc1N=C1NC(=O)/C(=C/c2ccc(OC)c(OC)c2)S1
3,inactive,O=C(Nc1ccccc1-c1nc2ccccc2[nH]c1=O)c1cccs1
4,inactive,COc1ccccc1N=C1NC(=O)/C(=C/c2cnn(C)c2)S1
5,inactive,COc1cc(/C=C2\SC(=Nc3ccccc3OC)NC2=O)ccc1F
6,inactive,COc1ccccc1N=C1NC(=O)/C(=C/c2nc(C)cs2)S1
7,inactive,O=C(Nc1ccccc1-c1nc2ccccc2[nH]c1=O)c1ccncc1
8,inactive,O=C(Nc1ccccc1-c1nc2cc(F)c(F)cc2[nH]c1=O)c1cccs1
9,inactive,COc1ccccc1N=C1NC(=O)/C(=C/c2cc(C)on2)S1
10,inactive,CC(C)c1ccc(NC(=O)c2cccs2)c(-c2nc3ccccc3[nH]c2=O)c1
11,inactive,O=C(Nc1ccccc1-c1nc2ccccc2[nH]c1=O)C1CCCCC1
12,inactive,COc1ccc(C(=O)Nc2ccccc2-c2nc3ccccc3[nH]c2=O)cc1
13,inactive,COc1ccccc1N=C1NC(=O)/C(=C/c2ccc(C(C)C)cc2)S1
14,inactive,COc1ccccc1N=C1NC(=O)/C(=C/c2ccc3c(c2)OCCO3)S1
15,inactive,O=C(Nc1cc(F)ccc1-c1nc2ccccc2[nH]c1=O)c1cccs1
16,inactive,COc1ccccc1N=C1NC(=O)/C(=C/c2ccc(-c3cccnc3)cc2)S1
17,inactive,COc1ccccc1N=C1NC(=O)/C(=C/c2ccc(C)cc2)S1
18,inactive,COc1ccccc1N=C1NC(=O)/C(=C/c2cccnc2)S1
19,inactive,COc1cc(/C=C2\SC(=NC(C)C)NC2=O)ccc1O
20,inactive,COc1ccccc1N=C1NC(=O)/C(=C/c2ccc3c(c2)OC(F)(F)O3)S1
21,inactive,COc1ccccc1N=C1NC(=O)/C(=C/c2ccc(Cl)c(Cl)c2)S1
22,inactive,COc1ccc(/C=C2\SC(=Nc3ccccc3OC)NC2=O)cc1
